From ChEMBL document CHEMBL5260843 (J Med Chem, 2019)
Each block holds one compound with its values, some of them ahead of it. The source made the active and inactive calls. No cut-off for these calls is given here.

How the values were obtained:
[1] = biological target: T1, DCN1-like protein 1/NEDD8-conjugating enzyme Ubc12 (Homo sapiens, UniProt Q96GG9); test: Inhibition of GST-tagged DCN1 PONY domain (unknown origin)/human N-terminal acetylated UBC12 (1 to 12 residues) protein-protein interaction incubated for 1 hr by HTRF analysis; assay type: protein assay
MGC-803 [2] = test: Induction of NRF2 accumulation in human MGC-803 cells 0.01 to 10 uM incubated for 24 hrs by Western blot analysis; assay type: functional, cell-based; conditions: dose 0.01-10 µM
Outline: (§1)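 Cells in 6-well plates were exposed to compound for 24 h. MGC-803 were grown in DMEM and KYSE70 in RPMI 1640, both with 10% FBS at 37 °C and 5% CO2. Lysates were made in RIPA with protease inhibitors and quantified by BCA. 30 μg protein was run on 8% SDS-PAGE and blotted to nitrocellulose. Primary antibodies were applied overnight at 4 °C, then HRP secondaries, with ECL and film detection. GAPDH was the loading control. Run three times.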

MGC-803 [3] = test: Induction of ROS generation in human MGC-803 cells at 3 uM incubated for 24 hrs by DCFH-DA staining based flow cytometry analysis (reference value: 1.2%); assay type: functional
Cullin-5 (Homo sapiens) [4] = biological target: T2, Cullin-5 (Homo sapiens) (UniProt Q93034); test: Inhibition of cullin5 neddylation in UBC/DCN1 overactivated human MGC-803 cells at 0.3 to 10 uM incubated for 24 hrs by Western blot analysis; assay type: cell-based; conditions: dose 0.3-10 µM; outline: as §1
T2 sequence (whole entry): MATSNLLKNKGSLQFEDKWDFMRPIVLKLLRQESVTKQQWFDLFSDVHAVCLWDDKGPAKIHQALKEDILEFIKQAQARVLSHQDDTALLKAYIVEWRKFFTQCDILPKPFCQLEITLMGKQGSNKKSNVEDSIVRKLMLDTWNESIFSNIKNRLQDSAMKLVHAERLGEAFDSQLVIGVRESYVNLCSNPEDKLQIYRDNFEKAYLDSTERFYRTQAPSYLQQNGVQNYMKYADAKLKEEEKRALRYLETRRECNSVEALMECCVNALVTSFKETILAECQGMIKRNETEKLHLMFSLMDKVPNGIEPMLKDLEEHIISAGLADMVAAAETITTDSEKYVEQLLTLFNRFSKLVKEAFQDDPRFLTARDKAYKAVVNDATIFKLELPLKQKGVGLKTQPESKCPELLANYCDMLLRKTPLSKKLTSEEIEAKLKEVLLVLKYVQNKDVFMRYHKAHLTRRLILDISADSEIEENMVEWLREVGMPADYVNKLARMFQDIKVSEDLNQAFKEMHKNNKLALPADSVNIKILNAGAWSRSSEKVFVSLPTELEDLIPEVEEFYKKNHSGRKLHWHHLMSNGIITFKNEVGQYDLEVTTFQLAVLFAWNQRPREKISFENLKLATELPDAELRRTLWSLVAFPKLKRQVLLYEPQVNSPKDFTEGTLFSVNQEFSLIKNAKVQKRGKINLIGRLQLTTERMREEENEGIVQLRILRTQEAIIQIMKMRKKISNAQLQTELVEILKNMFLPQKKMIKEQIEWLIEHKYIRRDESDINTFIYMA

MGC-803 [5] = test: Inhibition of cullin2 neddylation in UBC/DCN1 overactivated human MGC-803 cells at 0.3 to 10 uM incubated for 24 hrs by Western blot analysis; assay type: cell-based; conditions: dose 0.3-10 µM; outline: as §1
MGC-803 [6] = test: Inhibition of cullin3 neddylation in UBC/DCN1 overactivated human MGC-803 cells incubated for 24 hrs by Western blot analysis; assay type: cell-based; outline: as §1
MGC-803 [7] = test: Induction of ROS generation in human MGC-803 cells at 0.3 uM incubated for 24 hrs by DCFH-DA staining based flow cytometry analysis (reference value: 1.2%); assay type: functional
Cullin-4A (Homo sapiens) [8] = biological target: Cullin-4A (Homo sapiens) (UniProt Q13619); test: Inhibition of cullin4A neddylation in UBC/DCN1 overactivated human MGC-803 cells at 0.3 to 10 uM incubated for 24 hrs by Western blot analysis; assay type: cell-based; conditions: dose 0.3-10 µM; outline: as §1
MGC-803 [9] = test: Induction of ROS generation in human MGC-803 cells at 1 uM incubated for 24 hrs by DCFH-DA staining based flow cytometry analysis (reference value: 1.2%); assay type: functional
Cullin-4B (Homo sapiens) [10] = biological target: Cullin-4B (Homo sapiens) (UniProt Q13620); test: Inhibition of cullin4B neddylation in UBC/DCN1 overactivated human MGC-803 cells at 0.3 to 10 uM incubated for 24 hrs by Western blot analysis; assay type: cell-based; conditions: dose 0.3-10 µM; outline: as §1
Cullin-1 (Homo sapiens) [11] = biological target: Cullin-1 (Homo sapiens) (UniProt Q13616); test: Inhibition of cullin1 neddylation in UBC/DCN1 overactivated human MGC-803 cells at 0.3 to 10 uM incubated for 24 hrs by Western blot analysis; assay type: cell-based; conditions: dose 0.3-10 µM; outline: as §1
MGC-803 [12] = test: Induction of ROS generation in human MGC-803 cells at 3 uM incubated for 24 hrs by DCFH-DA staining based flow cytometry analysis (reference value: 2%); assay type: functional
[13] = biological target: T1, DCN1-like protein 1/NEDD8-conjugating enzyme Ubc12; test: Inhibition of biotinylated DCN1 PONY domain (unknown origin)/human N-terminal acetylated UBC12 (1 to 12 residues) protein-protein interaction incubated for 1 hr by TR-FRET analysis; assay type: protein assay
MGC-803 [14] = test: Induction of ROS generation in human MGC-803 cells at 1 uM incubated for 24 hrs by DCFH-DA staining based flow cytometry analysis (reference value: 2%); assay type: functional
MGC-803 [15] = test: Induction of ROS generation in human MGC-803 cells at 0.3 uM incubated for 24 hrs by DCFH-DA staining based flow cytometry analysis (reference value: 2%); assay type: functional
MGC-803 [16] = test: Inhibition of cullin3 neddylation in UBC/DCN1 overactivated human MGC-803 cells at 1 uM incubated for 24 hrs by Western blot analysis; assay type: cell-based; outline: as §1
MGC-803 [17] = test: Induction of p27 accumulation in human MGC-803 cells 0.03 to 3 uM incubated for 24 hrs by Western blot analysis; assay type: functional, cell-based; conditions: dose 0.03-3 µM; outline: as §1
Cullin-4A (Homo sapiens) [18] = biological target: Cullin-4A (Homo sapiens) (UniProt Q13619); test: Inhibition of cullin4A neddylation in UBC/DCN1 overactivated human MGC-803 cells at 1 uM incubated for 24 hrs by Western blot analysis; assay type: cell-based; outline: as §1
Cullin-1 (Homo sapiens) [19] = biological target: Cullin-1 (Homo sapiens) (UniProt Q13616); test: Inhibition of cullin1 neddylation in UBC/DCN1 overactivated human MGC-803 cells at 1 uM incubated for 24 hrs by Western blot analysis; assay type: cell-based; outline: as §1
MGC-803 [20] = test: Inhibition of cullin2 neddylation in UBC/DCN1 overactivated human MGC-803 cells at 1 uM incubated for 24 hrs by Western blot analysis; assay type: cell-based; outline: as §1
MGC-803 [21] = test: Induction of p21 accumulation in human MGC-803 cells 0.03 to 3 uM incubated for 24 hrs by Western blot analysis; assay type: functional, cell-based; conditions: dose 0.03-3 µM; outline: as §1
MGC-803 [22] = test: Induction of NRF2 accumulation in human MGC-803 cells 0.03 to 3 uM incubated for 24 hrs by Western blot analysis; assay type: functional, cell-based; conditions: dose 0.03-3 µM; outline: as §1
Cullin-5 (Homo sapiens) [23] = biological target: T2, Cullin-5 (Homo sapiens); test: Inhibition of cullin5 neddylation in UBC/DCN1 overactivated human MGC-803 cells at 1 uM incubated for 24 hrs by Western blot analysis; assay type: cell-based; outline: as §1
Cullin-4B (Homo sapiens) [24] = biological target: Cullin-4B (Homo sapiens) (UniProt Q13620); test: Inhibition of cullin4B neddylation in UBC/DCN1 overactivated human MGC-803 cells at 1 uM incubated for 24 hrs by Western blot analysis; assay type: cell-based; outline: as §1

T1 sequence (Q96GG9 whole entry, the tested form may be a part): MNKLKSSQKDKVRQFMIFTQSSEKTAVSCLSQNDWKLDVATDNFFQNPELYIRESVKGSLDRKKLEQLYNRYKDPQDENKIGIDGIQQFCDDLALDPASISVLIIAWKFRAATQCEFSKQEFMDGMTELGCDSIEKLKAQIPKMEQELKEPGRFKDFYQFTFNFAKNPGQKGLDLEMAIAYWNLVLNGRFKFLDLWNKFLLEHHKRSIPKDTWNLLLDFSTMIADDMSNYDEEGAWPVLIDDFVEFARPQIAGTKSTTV
T1 sequence (P61081 whole entry, further chain, the tested form may be a part): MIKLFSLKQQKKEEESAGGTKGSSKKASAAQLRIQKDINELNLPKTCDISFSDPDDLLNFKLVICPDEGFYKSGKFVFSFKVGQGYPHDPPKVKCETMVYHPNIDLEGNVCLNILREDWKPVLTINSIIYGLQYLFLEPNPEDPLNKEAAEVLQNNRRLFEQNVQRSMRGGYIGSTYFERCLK
Cullin-1 (Homo sapiens), sequence (Q13616 whole entry): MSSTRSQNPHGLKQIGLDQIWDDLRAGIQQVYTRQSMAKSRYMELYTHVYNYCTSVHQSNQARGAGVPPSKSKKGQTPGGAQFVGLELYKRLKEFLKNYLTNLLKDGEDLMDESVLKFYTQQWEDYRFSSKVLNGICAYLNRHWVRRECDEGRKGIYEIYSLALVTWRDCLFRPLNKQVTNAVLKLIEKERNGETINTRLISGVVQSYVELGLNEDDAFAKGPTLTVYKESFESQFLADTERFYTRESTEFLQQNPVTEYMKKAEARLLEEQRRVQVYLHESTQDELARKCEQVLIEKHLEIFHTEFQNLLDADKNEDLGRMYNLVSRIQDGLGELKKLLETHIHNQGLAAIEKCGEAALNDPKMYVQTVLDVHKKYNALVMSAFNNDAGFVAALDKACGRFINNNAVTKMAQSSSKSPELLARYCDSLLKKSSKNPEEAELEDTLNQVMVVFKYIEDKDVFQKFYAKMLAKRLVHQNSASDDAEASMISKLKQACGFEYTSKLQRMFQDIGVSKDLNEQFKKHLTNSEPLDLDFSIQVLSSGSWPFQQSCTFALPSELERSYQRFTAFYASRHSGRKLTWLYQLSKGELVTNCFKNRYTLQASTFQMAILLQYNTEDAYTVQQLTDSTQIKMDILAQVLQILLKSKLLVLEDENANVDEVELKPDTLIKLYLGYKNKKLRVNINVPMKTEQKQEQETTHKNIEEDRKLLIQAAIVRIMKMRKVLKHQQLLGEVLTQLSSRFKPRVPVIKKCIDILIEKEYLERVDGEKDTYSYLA
Cullin-4B (Homo sapiens), sequence (Q13620 whole entry): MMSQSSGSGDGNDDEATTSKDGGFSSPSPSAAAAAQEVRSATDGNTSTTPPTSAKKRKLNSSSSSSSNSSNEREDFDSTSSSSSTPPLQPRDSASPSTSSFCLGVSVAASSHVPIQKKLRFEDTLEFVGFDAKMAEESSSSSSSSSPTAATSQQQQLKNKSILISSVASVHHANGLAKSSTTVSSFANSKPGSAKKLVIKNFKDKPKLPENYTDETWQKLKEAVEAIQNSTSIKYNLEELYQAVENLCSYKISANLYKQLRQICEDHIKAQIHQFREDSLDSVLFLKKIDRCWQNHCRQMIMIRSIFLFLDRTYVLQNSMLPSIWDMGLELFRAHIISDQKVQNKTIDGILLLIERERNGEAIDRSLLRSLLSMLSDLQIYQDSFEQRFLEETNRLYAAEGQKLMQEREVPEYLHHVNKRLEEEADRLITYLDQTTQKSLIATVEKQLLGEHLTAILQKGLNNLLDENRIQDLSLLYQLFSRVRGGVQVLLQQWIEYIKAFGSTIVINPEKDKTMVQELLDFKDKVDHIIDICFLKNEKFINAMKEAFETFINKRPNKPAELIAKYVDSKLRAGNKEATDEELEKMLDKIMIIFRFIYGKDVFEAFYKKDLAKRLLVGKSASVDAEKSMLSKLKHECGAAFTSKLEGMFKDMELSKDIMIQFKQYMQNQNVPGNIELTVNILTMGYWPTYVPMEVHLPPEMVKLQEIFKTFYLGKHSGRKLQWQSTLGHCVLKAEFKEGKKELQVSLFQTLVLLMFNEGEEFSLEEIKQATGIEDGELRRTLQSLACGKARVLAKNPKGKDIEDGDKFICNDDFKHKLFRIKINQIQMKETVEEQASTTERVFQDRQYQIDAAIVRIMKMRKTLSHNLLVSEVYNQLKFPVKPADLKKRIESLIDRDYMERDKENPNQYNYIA
Cullin-4A (Homo sapiens), sequence (Q13619 whole entry): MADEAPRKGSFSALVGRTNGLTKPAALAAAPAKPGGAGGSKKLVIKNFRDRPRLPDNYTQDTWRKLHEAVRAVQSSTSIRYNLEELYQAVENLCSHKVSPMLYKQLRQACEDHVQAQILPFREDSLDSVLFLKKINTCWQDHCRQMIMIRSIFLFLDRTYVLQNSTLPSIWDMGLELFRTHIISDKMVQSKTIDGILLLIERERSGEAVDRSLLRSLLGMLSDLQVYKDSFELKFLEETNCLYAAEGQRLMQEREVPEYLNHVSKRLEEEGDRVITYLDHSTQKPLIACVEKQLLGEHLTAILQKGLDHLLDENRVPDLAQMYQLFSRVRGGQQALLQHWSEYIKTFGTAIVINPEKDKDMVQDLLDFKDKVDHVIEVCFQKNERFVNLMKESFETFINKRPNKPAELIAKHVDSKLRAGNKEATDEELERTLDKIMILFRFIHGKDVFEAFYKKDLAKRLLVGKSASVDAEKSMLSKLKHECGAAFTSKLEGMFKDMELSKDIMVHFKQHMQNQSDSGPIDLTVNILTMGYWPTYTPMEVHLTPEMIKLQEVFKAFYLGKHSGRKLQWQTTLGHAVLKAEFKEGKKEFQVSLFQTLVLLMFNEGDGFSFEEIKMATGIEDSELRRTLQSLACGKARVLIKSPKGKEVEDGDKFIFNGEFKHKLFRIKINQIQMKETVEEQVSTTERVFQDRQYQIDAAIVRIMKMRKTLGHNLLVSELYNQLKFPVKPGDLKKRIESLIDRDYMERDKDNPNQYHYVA

Structure (SMILES): COCCOc1cc2ncnc(Sc3nnnn3CCN(C)C)c2cc1OCCOC
IC50 [1]: > 50000 nM

Structure (SMILES): CCC(=O)N[C@@H](Cc1nc2ccc(C(C)C)cc2s1)C(=O)N[C@H](CNC(=O)CCN1CCOCC1)C1CCCCC1
Activity (MGC-803 [2]): Active
Activity (MGC-803 [3]): 1.3%
inhibition (Cullin-5 (Homo sapiens) [4]): inactive
inhibition (MGC-803 [5]): inactive
inhibition (MGC-803 [6]): Dose-Dependent Effect
Activity (MGC-803 [7]): 1.3%
inhibition (Cullin-4A (Homo sapiens) [8]): inactive
Activity (MGC-803 [9]): 0.7%
inhibition (Cullin-4B (Homo sapiens) [10]): inactive
inhibition (Cullin-1 (Homo sapiens) [11]): inactive

Structure (SMILES): CCCCN1CCC(N(Cc2ccccc2)C(=O)Nc2ccc(Cl)c(Cl)c2)CC1
Activity (MGC-803 [12]): 0.2%
IC50 [13]: 60 nM
Activity (MGC-803 [14]): 0.5%
Activity (MGC-803 [15]): 0.7%

Structure (SMILES): NS(=O)(=O)OC[C@@H]1C[C@@H](n2ccc3c(N[C@H]4CCc5ccccc54)ncnc32)C[C@@H]1O
inhibition (MGC-803 [16]): Active
Activity (MGC-803 [17]): Active
inhibition (Cullin-4A (Homo sapiens) [18]): Active
inhibition (Cullin-1 (Homo sapiens) [19]): Active
inhibition (MGC-803 [20]): Active
Activity (MGC-803 [21]): Active
Activity (MGC-803 [22]): Active
inhibition (Cullin-5 (Homo sapiens) [23]): Active
inhibition (Cullin-4B (Homo sapiens) [24]): Active

Structure (SMILES): Cc1nc2nc(SCc3ccc(Cl)cc3)nn2c(Sc2nnnn2CCN(C)C)c1C
IC50 [1]: 3360 nM

Structure (SMILES): Cn1nnnc1Sc1cc(-c2ccccc2)nc2ncnn12
IC50 [1]: 5820 nM

Structure (SMILES): Oc1ccc(-n2nnnc2Sc2cc(-c3ccccc3)nc3ncnn23)cc1
IC50 [1]: 3880 nM

Structure (SMILES): Cc1cc(Sc2nnnn2CCN(C)C)n2nc(SCc3csc4ccc(Cl)cc34)nc2n1
IC50 [1]: 4890 nM

Structure (SMILES): CN(C)CCn1nnnc1Sc1ncnc2ccsc12
IC50 [1]: > 50000 nM

The remaining compounds from weak to strong by IC50 [1], led by results:

IC50 [1]: 1080 nM
Structure (SMILES): Cc1cc(Sc2nnnn2CCN(C)C)n2nc(SCc3cccc(C(F)(F)F)c3)nc2n1

IC50 [1]: 824 nM
Structure (SMILES): Cc1cc(Sc2nnnn2CCN(C)C)n2nc(SCc3ccccc3Br)nc2n1

IC50 [1]: 654 nM
Structure (SMILES): Cc1cc(Sc2nnnn2CCN(C)C)n2nc(SCc3ccccc3C(F)(F)F)nc2n1

IC50 [1]: 532 nM
Structure (SMILES): Cc1cc(Sc2nnnn2CCN(C)C)n2nc(SCCCc3ccccc3)nc2n1

IC50 [1]: 268 nM
Structure (SMILES): Cc1cc(Sc2nnnn2CCN(C)C)n2nc(SC(C)C)nc2n1

IC50 [1]: 192 nM
Structure (SMILES): Cc1cc(Sc2nnnn2CCN(C)C)n2nc(SCc3c(Cl)cccc3Cl)nc2n1

IC50 [1]: 127 nM
Structure (SMILES): CN(C)CCn1nnnc1Sc1cc(C2CC2)nc2ncnn12

IC50 [1]: 78 nM
Structure (SMILES): Cc1ccc(CSc2nc3nc(C)cc(Sc4nnnn4CCN(C)C)n3n2)cc1

IC50 [1]: 67 nM
Structure (SMILES): C#CCSc1nc2nc(C)cc(Sc3nnnn3CCN(C)C)n2n1

IC50 [1]: 58 nM
Structure (SMILES): Cc1cc(Sc2nnnn2CCN(C)C)n2nc(SCC3CCCCC3)nc2n1

IC50 [1]: 51 nM
Structure (SMILES): Cc1cc(Sc2nnnn2CCN(C)C)n2ncnc2n1

IC50 [1]: 28 nM
Structure (SMILES): COc1ccc(CSc2nc3nc(C)cc(Sc4nnnn4CCN(C)C)n3n2)cc1

IC50 [1]: 16 nM
Structure (SMILES): Cc1cc(Sc2nnnn2CCN(C)C)n2nc(SCc3ccc(F)cc3)nc2n1

IC50 [1]: 15 nM
Structure (SMILES): Cc1cc(Sc2nnnn2CCN(C)C)n2nc(SCc3ccc(Br)cc3)nc2n1
